Measurements gathered from unrelated publications.
Protocols differ between the studies behind these lines.
Target: SRSF protein kinase 2 (SRPK2, Homo sapiens, UniProt P78362)

| Structure (SMILES) | test | setting | remaining binding [%] |
| --- | --- | --- | --- |
| C[C@@H](c1ccc(-n2cnc3c(N)ncnc32)cc1)N1CCc2nn(C)c(Cc3ccccc3)c2C1=O | binding, competition with immobilised ligand | 0.1 µM | 83 |
| O=C(c1ccc(Nc2ncc(Cl)c(-c3cc4ccccc4s3)n2)cc1)N1CCC(N2CCCC2)CC1 | binding, competition with immobilised ligand | 1 µM | 99 |
| C[C@H]1CCN(c2nccc(-c3cnn4ncccc34)n2)C1 | binding | 1 µM | 93 |
| O=C(NCCCN1CCOCC1)c1ccc(Nc2ncc(Cl)c(-c3ccc(Cl)s3)n2)cc1 | binding, competition with immobilised ligand | 1 µM | 75 |
| CCOC(=O)c1cc2cc(-c3cc(C(=O)NCc4ccc(C(=O)O)cc4)nn3C)ccc2[nH]1 | cell-free assay, competition with immobilised ligand | 0.1 µM | 100 |
| CN(CCCC(F)(F)F)c1nccc(-c2cnn3ncccc23)n1 | binding | 1 µM | 100 |
| Nc1ncc2c(n1)-c1c([nH]c3ccc(C#CC4CC4)cc13)CCCC2 | binding, competition with immobilised ligand | 1 µM | 82 |
| Cc1c(NC(=O)c2cc(C(N)=O)nc3cc(F)ccc23)c(C(F)(F)F)nn1Cc1ccc(C(C)(C)C)cc1 | cell-free assay, competition with immobilised ligand | 1 µM | 97 |
| FC(F)(F)Oc1cccc(-c2cnc3ccc(-c4ccncc4)nn23)c1 | binding, competition with immobilised ligand | 5 µM | 66 |
| CC1CCCN1c1nccc(-c2cnn3ncccc23)n1 (stereo not drawn) | binding | 1 µM | 100 |
| O=C1NC(c2ccccn2)Sc2ccccc21 (stereo not drawn) | cell-free assay, competition with immobilised ligand | 1 µM | 100 |
| O=C(c1ccc(Nc2nccc(-c3cc4ccccc4s3)n2)cc1)N1CCC(N2CCCC2)CC1 | binding, competition with immobilised ligand | 1 µM | 92 |
| N[C@H]1CCN(c2nccc(-c3cnn4ncccc34)n2)C1 | binding | 1 µM | 62 |
| O=C(NCC1CCOCC1)c1n[nH]cc1NC(=O)c1c(F)cccc1F | binding, competition with immobilised ligand | 1 µM | 84 |
| C[C@@H]1CN(c2cc(-c3nn(C)c4ccc(OC5(C)CC5)cc34)ncn2)C[C@H](C)O1 | cell-free assay, competition with immobilised ligand | 1 µM | 88 |
| CNC(=O)[C@@H]1CC[C@@H](n2c(-c3ccc4cnccc4c3)nc3ccc(C(=O)NCc4cccc(C(N)=O)c4)cc32)C1 | binding, competition with immobilised ligand | 1 µM | 100 |
| CN(C)c1nccc(-c2cnc3ncccn23)n1 | binding | 1 µM | 100 |
| N#Cc1ccc(Nc2ccc3[nH]c(=O)[nH]c3c2)c(Cl)c1 | cell-free assay, competition with immobilised ligand | 1 µM | 100 |
| C=CC(=O)N1CCC(C(=O)NCC(=O)N2CCN(c3nc(-c4cnc(N)nc4C(F)F)nc(N4CCOCC4)n3)CC2)CC1 | binding, competition with immobilised ligand | 1 µM | 100 |
| Cc1cnn2ncc(-c3ccnc(N(C)C)n3)c2c1 | binding | 1 µM | 100 |
| Cc1nc(Cc2cccc(C(F)(F)F)c2)sc1-c1ccc(C(N)=O)nc1 | cell-free assay, competition with immobilised ligand | 1 µM | 100 |
